Screening data: PubChem BioAssay, Broad Institute
Sampled rows, rich in hits. Any-hit rate of the full collection: about 2.1%.
ARNT-TACC3 inh – disruptors of ARNT/TACC3 protein interaction, primary screen, biochemical, AlphaScreen, single concentration; Transforming acidic coiled-coil-containing protein 3 (Homo sapiens), Q9Y6A5; AlphaScreen His-ARNT PAS-B/GST-TACC3 binding, luminescence; TACC3 fragment carries E629A point mutation; 0.66% of 390,000 active; inhibition, % at 9.99 µM;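 active = mean inhibition of replicates at least 50% and at least half of replicates each reaching 50%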;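 also: 0% = complete ARNT plus TACC3 wells and 100% = ARNT alone without TACC3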
PDI turbidity – inhibitors of human PDI, primary screen, biochemical, turbidity, single point, plate reader | PDI insulin aggregation turbidity, A650, 90 min | 0.052% of 350,000 active | inhibition, % at 10 µM | AID 588391, 2011;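 active = mean inhibition across replicates of 30% or more, whatever share of single replicates reach that level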
Target sequence (P07237 whole entry, looked up): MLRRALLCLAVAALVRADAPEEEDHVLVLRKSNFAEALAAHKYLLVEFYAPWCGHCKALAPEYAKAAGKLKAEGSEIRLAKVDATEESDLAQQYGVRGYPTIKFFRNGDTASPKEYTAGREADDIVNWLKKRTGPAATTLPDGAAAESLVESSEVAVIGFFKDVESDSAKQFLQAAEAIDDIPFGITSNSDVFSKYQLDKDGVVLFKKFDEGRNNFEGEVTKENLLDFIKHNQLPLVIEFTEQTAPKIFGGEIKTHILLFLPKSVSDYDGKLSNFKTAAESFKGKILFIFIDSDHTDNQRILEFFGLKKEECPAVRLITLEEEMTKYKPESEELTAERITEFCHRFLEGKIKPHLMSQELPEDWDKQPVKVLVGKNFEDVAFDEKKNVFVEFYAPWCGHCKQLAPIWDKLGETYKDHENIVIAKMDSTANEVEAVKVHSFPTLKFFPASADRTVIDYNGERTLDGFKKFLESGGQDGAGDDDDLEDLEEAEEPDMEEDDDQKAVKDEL
FGF22 binding – binders of human FGF22 protein, primary screen, FGF22 synaptogenesis inhibitor project, biophysical, thermal shift, single point; Fibroblast growth factor 22 (Homo sapiens), Q9HCT0; recombinant FGF22 thermal shift, SYPRO orange fluorescence; percent of sucrose octasulfate shift, DMSO zero; activity (Tm shift, normalised), % at 9.99 µM; 1.5% of 340,000 active; AID 651658, 2012;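 active = mean Tm shift, scaled 0 neutral to 100 positive control, at about 1.3% or above, every replicate too, limit read from the data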
Target sequence (Q9HCT0 whole entry, looked up): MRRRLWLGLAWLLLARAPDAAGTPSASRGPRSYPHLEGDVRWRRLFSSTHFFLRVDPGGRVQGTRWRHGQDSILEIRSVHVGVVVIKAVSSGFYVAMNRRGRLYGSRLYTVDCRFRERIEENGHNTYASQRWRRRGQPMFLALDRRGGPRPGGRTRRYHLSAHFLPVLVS
MLL AF4-AF9 inh – inhibitors of AF4 peptide binding to AF9, primary screen, biochemical, AlphaScreen, biotin-AF4 peptide, FLAG-AF9, single point; Protein AF-9 (Homo sapiens), P42568; inhibition, % at 10 µM; 0.47% of 350,000 active; AID 651704, 2012;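 active = every replicate reaching a set inhibition limit, whatever the replicate mean, cut at about 25% in these data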;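 also: 0% = plate neutral control median and 100% = total signal loss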
ERp5 inh – inhibitors of ERp5-driven insulin aggregation, primary screen, biochemical, turbidity, absorbance 650 nm, single point. Protein disulfide-isomerase A6 (Homo sapiens), Q15084. 90 min. inhibition, % at 9.99 µM. 0.05% of 350,000 active;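 active = mean replicate inhibition above about 25%, with every replicate also reaching it, limit read from the data, passing the limit was not always enough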
FN deposition inh – inhibitors of fibronectin matrix deposition, primary screen, AH1F cells, Alexa488-fibronectin fluorescence, plate reader. inhibition, % at 12.6 µM. AH1F fibroblasts, overnight. 0.086% of 350,000 active;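 active = mean inhibition across replicates of 30% or more, regardless of how many single replicates reach that level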;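 also: positive control wells lacked labelled fibronectin entirely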
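Measured by – fluorescence 485/525 nm · System – AH1F fibroblast monolayer, labelled fibronectin deposition · Amount – 10000 cells per well · Buffer or medium – serum-reduced DMEM (2% serum) · Doses – single dose, pinned · Also added – fluorescent fibronectin at 24 nM final · Schedule – 1 h cell attachment, overnight exposure to compound and label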
The depositor's hits bear a star; u = inconclusive; x = not tested or not shown.

SMILES | ARNT-TACC3 inh | PDI turbidity | FGF22 binding | MLL AF4-AF9 inh | ERp5 inh | FN deposition inh
CC(C)NC(=O)N1Cc2cc(C(=O)NCC(F)(F)F)nc(-c3cccc(-c4cc5ccccc5o4)c3)c2[C@H]1CCO | x | x | x | 1 | -7 | -6
O=C(Nc1ccc(O)cc1C(=O)O)c1ccc(NC(=O)c2ccco2)cc1 | 13 | -2 | 2.1* | -1 | -5 | 6
COc1ccc(CN(C)C[C@@H]2Oc3c(NC(=O)NC4CCCCC4)cccc3C(=O)N([C@H](C)CO)C[C@H]2C)cc1 | 7 | x | 0 | 6 | -1 | -1
Cc1[nH]n(-c2ccccc2)c(=O)c1C=NCc1ccncc1 | 20* | 2 | 0 | 7 | -10 | -8
C[C@]12CCCC(=O)N1CCc1c2[nH]c2ccccc12 | 0 | x | 0 | 1 | 0 | x
CO[C@H]1CN(C)C(=O)c2cc(NC(=O)C3CC3)ccc2OC[C@@H](C)N(CCc2ccccc2)C[C@@H]1C | 2 | x | x | x | x | 5
Cc1[nH]n(-c2ccccc2)c(=O)c1/C=N/Nc1nncc(-c2ccccc2)n1 | 66* | 2 | 0 | 9 | u | x
CCSc1nnc(NC(=O)c2cccnc2Cl)s1 | -1 | 11 | x | x | x | 1
C[C@H]1CC=CCCNC(=O)[C@H](C)N(C)C(=O)c2ccccc2O1 (mixture of isomers) | x | x | x | x | x | -1
O=C(C[C@@H]1C[C@@H]2c3cc(NC(=O)NC4CCCCC4)ccc3O[C@@H]2[C@H](CO)O1)NC1CCCCC1 | x | x | x | -5 | 7 | -4
Cc1nnc2sc(SCC(=O)N3CCCCC3)nn2c1=O | -3 | -4 | 0 | -4 | 0 | 7
CCOC(=O)C1CCN(C(=O)c2ccc3c(=O)n4nc(Nc5cc(C)ccc5C)sc4nc3c2)CC1 | 9 | 4 | 0 | 1 | 11 | 3
COC1=C(Nc2ccccc2)C(=O)c2ccccc2C1=O | 46* | 3 | x | x | x | x
Cc1c(C)c2c(OCC(=O)N3CCC(C(=O)O)CC3)cc3c(c2oc1=O)CCC(C)(C)O3 | 45* | x | x | x | x | x
Cc1n[nH]c(=S)n(NC(=O)CC(=O)Nn2c(=S)[nH]nc(C)c2=O)c1=O | 67* | -1 | 0 | -4 | 0 | 6
O=C1C(NS(=O)(=O)c2ccc(Br)cc2)=C(N2CCCCC2)C(=O)c2ccccc21 | 24 | -2 | 0 | 38* | 12 | 3
CCCN(C)C[C@@H]1Oc2cc(C#Cc3ccc(F)cc3)ccc2S(=O)(=O)N([C@@H](C)CO)C[C@@H]1C | -3 | x | 0 | 4 | -3 | -1
COc1cc2ccccc2cc1C(=O)OCC(=O)NC1CCS(=O)(=O)C1 (centres undefined) | -2 | 3 | 43* | -2 | 2 | 4
C[C@@H]1CN([C@H](C)CO)C(=O)c2cc(C#CCN(C)C)cnc2O[C@H]1CN(C)S(=O)(=O)c1cn(C)cn1 | -8 | x | 0 | -4 | 1 | x
CCC(=O)N[C@H]1C=C[C@H](CC(=O)NCC2CCCCC2)O[C@@H]1CO | -24 | x | -1 | -3 | 1 | x
CSCC[C@H](NC(=O)OC(C)(C)C)C(=O)N/N=C/c1cccc2cccnc12 | 62* | -13 | 0 | x | -8 | 2
Cc1cccc(-c2ccc([C@H]3[C@H]4CN(S(=O)(=O)c5cccc(C)c5)CCCCN4[C@H]3CO)cc2)c1 | 14 | x | 18* | 0 | -2 | x
C[C@@H]1CN([C@H](C)CO)C(=O)c2cc(NC(=O)Cc3ccccc3)ccc2O[C@H]1CN(C)Cc1ccc2c(c1)OCO2 | -6 | x | -6 | 3 | 0 | x
Cc1ccc(S(=O)(=O)Nc2cccc3c2O[C@H](CN(C)Cc2ccc(C(F)(F)F)cc2)[C@@H](C)CN([C@H](C)CO)C3=O)cc1 | 1 | x | -1 | 3 | 1 | x
O=C(Nc1ccn(Cc2c(F)c(F)cc(F)c2F)n1)c1ccc(COc2ccccc2Cl)cc1 | 17 | -5 | 0 | 0 | 4 | x
SMILES | ARNT-TACC3 inh | PDI turbidity | FGF22 binding | MLL AF4-AF9 inh | ERp5 inh | FN deposition inh
C[C@H]1CN([C@@H](C)CO)C(=O)Cc2cc(NS(C)(=O)=O)ccc2O[C@@H]1CN(C)C(=O)Nc1ccc2c(c1)OCO2 | x | x | 0 | -13 | 6 | x
O=C(OCC(=O)N1CCc2ccccc21)c1nc(Cl)ccc1Cl | -3 | 8 | 44* | 0 | -3 | -3
CCN(CC)CCN(C(=O)Cn1nnc(-c2ccc(OC)c(OC)c2)n1)C(C(=O)NC1CCCC1)c1ccc(F)cc1 (centres undefined) | -5 | 1 | 1.7* | 2 | -9 | x
COCC(=O)Nc1ccc2c(c1)C(=O)N(C)[C@H]1CC[C@@H](CC(=O)NCC3CC3)O[C@H]1CO2 | -12 | x | 0 | 1 | 6 | -17
O=C(CSc1nncs1)Nc1nnc(-c2ccccc2)o1 | 54* | -9 | 0 | 5 | 4 | x
O=C(CC1SC(=O)N(c2ccccc2)C1=O)Nc1ccc(Br)cc1 (centres undefined) | x | -1 | 0 | -1 | 2 | -6
COc1ccc(CN(C)C[C@H]2OCCCC[C@@H](C)Oc3ccc(NS(=O)(=O)c4cccs4)cc3C(=O)N([C@@H](C)CO)C[C@H]2C)cc1 | 16 | x | 0 | 6 | 9 | x
O=C(Nc1ccc(Br)cc1F)c1ccc2c(c1)OCCO2 | x | 3 | 0 | 5 | 2 | 0
O=C(CSc1ccc(-c2ccccn2)nn1)c1ccc(F)cc1 | 39 | -3 | 0 | 4 | -8 | 3
O=C(NC1CCCCCCC1)c1ccc(CNc2c(N3CCOCC3)c(=O)c2=O)cc1 | 14 | 3 | 0 | 40* | 3 | -3
c1ccc(N2CCN(Cc3nc4ccccc4[nH]3)CC2)nc1 | 2 | -37 | 0 | 0 | 0 | 3
C[C@H]1CN([C@@H](C)CO)C(=O)c2cc(C#CCN(C)C)cnc2O[C@H]1CN(C)S(C)(=O)=O | -3 | x | 0 | -3 | 8 | 6
O=c1cc2c(=O)oc3cc(O)c(O)oc3c2c(O)c1O | 13* | 4 | 0 | -8 | 3 | -2
CN1CCN(C(=S)NC(=O)/C=C/c2ccccc2Cl)CC1 | 2 | 0 | 43* | -3 | 4 | -2
C/C(=N\NC(=O)c1ccccc1)c1cc2cc([N+](=O)[O-])ccc2oc1=O | 77* | -4 | x | x | x | 0
